Values after ≈ are worked out from the molar mass of the structure shown.
Assays:
[1] = Oral bioavailability in Wistar rat at 10 mg/kg; type: ADME, organism-based; conditions: in vivo
Outline: (§1)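 Single doses given to three male Wistar rats per route: 10 mg/kg orally and 1 mg/kg intravenously, as a solution in 20% propyleneglycol/80% buffer. Plasma PK parameters were derived. CL, terminal T1/2 and Vss come from the intravenous arm. AUC0–last comes from the oral arm.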

[2] = Volume of distribution at steady state in Wistar rat at 10 mg/kg, po and 1 mg/kg, iv; type: ADME, organism-based; conditions: in vivo, read-out: Vdss; outline: as §1
[3] = Terminal half life in Wistar rat at 10 mg/kg, po and 1 mg/kg, iv; type: ADME, organism-based; conditions: in vivo, read-out: beta t1/2 (converted); outline: as §1
[4] = Clearance in Wistar rat at 10 mg/kg, po and 1 mg/kg, iv; type: ADME, organism-based; conditions: in vivo; outline: as §1
[5] = Cmax in Wistar rat at 10 mg/kg, po and 1 mg/kg, iv; type: ADME, organism-based; conditions: in vivo; outline: as §1
[6] = AUC (0 to last) in Wistar rat at 10 mg/kg, po; type: ADME, organism-based; parameters: time 0 - last, dose 10 mg/kg, route oral; conditions: plasma; outline: as §1
[7] = Stability in simulated intestinal fluid after 4 hrs by LC/MS analysis; type: physicochemical; conditions: read-out: Stability
Outline: (§2)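 Compound incubated in simulated gastric fluid for 1 h or simulated intestinal fluid for 4 h. Unchanged parent recovered and measured by LC–MS, expressed as % parent.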

[8] = Stability in simulated gastric fluid after 1hr by LC/MS analysis; type: physicochemical; conditions: read-out: Stability; outline: as §2
[9] = Solubility of the compound in buffer at pH 4; type: physicochemical
Outline: (§3)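 Solubility measured in buffered aqueous solution at pH 4 and pH 7, and in water, where the final pH of the aqueous solution was 4.6.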

[10] = Solubility of the compound in buffer at pH 7; type: physicochemical; outline: as §3
[11] = Aqueous solubility of the compound in water at pH 4.6; type: physicochemical; outline: as §3
[12] = Lipophilicity, log D of the compound at pH 7.4; type: physicochemical; conditions: buffer
[13] = Intrinsic clearance in rat hepatocytes measured per 10^6 cells; type: ADME, cell-based, Hepatocyte; conditions: read-out: CLH
Outline: (§4)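 Intrinsic clearance determined in human and rat liver microsomes (per mg protein) and in rat hepatocytes (per 10⁶ cells).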

[14] = Intrinsic clearance in rat liver microsomes assessed per mg of protein; type: ADME, Microsome; conditions: read-out: CLH; outline: as §4
[15] = Metabolic stability in human plasma assessed as compound remaining after 4 hrs; type: ADME, cell-free; conditions: read-out: Stability
Outline: (§5)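 Compound incubated in rat and human plasma for up to 4 h. Unchanged parent quantified by LC–MS, reported as % parent remaining at 4 h plus elimination half-life.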

[16] = Intrinsic clearance in human liver microsomes assessed per mg of protein; type: ADME, Microsome; conditions: read-out: CLH; outline: as §4
[17] = Half life in rat plasma; type: ADME, cell-free; outline: as §5
[18] = Half life in human plasma; type: ADME, cell-free; outline: as §5
[19] = Metabolic stability in rat plasma assessed as compound remaining after 4 hrs; type: ADME, cell-free; conditions: read-out: Stability; outline: as §5
[20] = target: Cytochrome P450 2D6 (Homo sapiens, UniProt P10635); test: Inhibition of CYP2D6 (unknown origin); type: ADME
[21] = target: Cytochrome P450 3A4 (Homo sapiens, UniProt P08684); test: Inhibition of CYP3A4 (unknown origin); type: ADME
[22] = target: Cytochrome P450 2C9 (Homo sapiens, UniProt P11712); test: Inhibition of CYP2C9 (unknown origin); type: ADME
[23] = target: Prostaglandin E2 receptor EP4 subtype (Homo sapiens, UniProt P35408); test: Inhibition of PGE2 binding to human EP4 receptor
[24] = target: T1, Prostaglandin E2 receptor EP3 subtype (Homo sapiens, UniProt P43115); test: Antagonist activity at human EP3 receptor assessed as inhibition of PGE2-induced Ca2+ mobilization by FLIPR assay; type: functional
T1 sequence (P43115 whole entry): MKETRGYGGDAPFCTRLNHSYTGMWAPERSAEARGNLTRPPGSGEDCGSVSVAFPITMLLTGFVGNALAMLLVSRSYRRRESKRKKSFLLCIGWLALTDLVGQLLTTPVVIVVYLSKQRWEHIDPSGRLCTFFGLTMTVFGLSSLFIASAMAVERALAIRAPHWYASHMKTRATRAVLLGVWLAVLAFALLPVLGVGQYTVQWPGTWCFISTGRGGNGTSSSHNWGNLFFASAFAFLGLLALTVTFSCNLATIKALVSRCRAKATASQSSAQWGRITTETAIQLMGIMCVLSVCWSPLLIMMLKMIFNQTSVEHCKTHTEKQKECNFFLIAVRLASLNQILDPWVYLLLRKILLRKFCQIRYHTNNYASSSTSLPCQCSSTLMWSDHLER
Outline: (§6)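 Antagonism measured as inhibition of agonist-induced Ca2+ mobilization by FLIPR: PGE2 as agonist for human EP1 and EP3, U46619 as agonist for human TP. Values are IC50.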

[25] = target: T2, Prostaglandin E2 receptor EP1 subtype (Homo sapiens, UniProt P34995); test: Antagonist activity at human EP1 receptor assessed as inhibition of PGE2-induced Ca2+ mobilization by FLIPR assay; type: functional; outline: as §6
T2 sequence (P34995 whole entry): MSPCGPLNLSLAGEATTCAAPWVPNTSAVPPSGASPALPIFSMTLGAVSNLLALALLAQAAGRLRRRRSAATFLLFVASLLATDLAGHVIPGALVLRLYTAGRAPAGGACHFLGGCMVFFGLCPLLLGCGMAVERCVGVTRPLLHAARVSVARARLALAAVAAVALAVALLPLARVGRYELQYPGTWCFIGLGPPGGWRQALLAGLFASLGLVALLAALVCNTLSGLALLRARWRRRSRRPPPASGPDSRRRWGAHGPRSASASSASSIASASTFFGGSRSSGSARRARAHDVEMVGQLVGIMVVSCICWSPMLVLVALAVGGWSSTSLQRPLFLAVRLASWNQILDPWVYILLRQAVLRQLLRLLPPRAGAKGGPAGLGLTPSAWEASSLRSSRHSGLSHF

[26] = target: T3, Prostaglandin D2 receptor (Homo sapiens, UniProt Q13258); test: Inhibition of PGD2 binding to human DP1 receptor
T3 sequence (Q13258 whole entry): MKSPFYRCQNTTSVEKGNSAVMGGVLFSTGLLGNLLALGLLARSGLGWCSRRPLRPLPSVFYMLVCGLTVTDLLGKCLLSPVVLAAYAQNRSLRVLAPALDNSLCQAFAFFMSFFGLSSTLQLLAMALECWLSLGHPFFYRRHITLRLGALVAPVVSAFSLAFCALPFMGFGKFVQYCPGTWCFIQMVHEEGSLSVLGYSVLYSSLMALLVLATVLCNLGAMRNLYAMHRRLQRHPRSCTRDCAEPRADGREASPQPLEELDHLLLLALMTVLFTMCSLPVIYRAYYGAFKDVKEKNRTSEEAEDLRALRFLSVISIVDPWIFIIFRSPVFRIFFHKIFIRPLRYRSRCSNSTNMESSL

[27] = target: T4, Prostaglandin D2 receptor 2 (Homo sapiens, UniProt Q9Y5Y4); test: Displacement of [3H]PGD2 from human CRTh2 receptor
T4 sequence (Q9Y5Y4 whole entry): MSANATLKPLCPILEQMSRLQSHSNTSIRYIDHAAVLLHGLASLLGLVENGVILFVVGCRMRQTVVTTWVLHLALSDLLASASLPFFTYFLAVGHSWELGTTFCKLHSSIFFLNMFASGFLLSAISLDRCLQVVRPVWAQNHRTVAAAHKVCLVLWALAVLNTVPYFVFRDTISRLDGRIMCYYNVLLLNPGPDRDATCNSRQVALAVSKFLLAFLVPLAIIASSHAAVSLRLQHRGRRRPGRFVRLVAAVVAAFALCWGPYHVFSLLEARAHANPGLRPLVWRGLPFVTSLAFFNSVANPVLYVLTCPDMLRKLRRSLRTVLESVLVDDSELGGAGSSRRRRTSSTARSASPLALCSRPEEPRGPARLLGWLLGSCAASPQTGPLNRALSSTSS
Outline: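 Human CRTh2 binding assay run in assay buffer. IC50 reported as the mean of at least three experiments.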

[28] = target: T4, Prostaglandin D2 receptor 2; test: Displacement of [3H]PGD2 from human CRTh2 receptor in presence of human serum albumin
Outline: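 Human CRTh2 binding assay run with 0.5% human serum albumin added to the assay buffer to mimic binding to blood proteins. IC50 is reported as the mean of at least three experiments.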

[29] = target: Prostaglandin E2 receptor EP2 subtype (Homo sapiens, UniProt P43116); test: Inhibition of PGE2 binding to human EP2 receptor
[30] = target: T5, Thromboxane A2 receptor (Homo sapiens, UniProt P21731); test: Antagonist activity at human TP2 receptor assessed as inhibition of U46619-induced Ca2+ mobilization by FLIPR assay; type: functional; outline: as §6
T5 sequence (P21731 whole entry): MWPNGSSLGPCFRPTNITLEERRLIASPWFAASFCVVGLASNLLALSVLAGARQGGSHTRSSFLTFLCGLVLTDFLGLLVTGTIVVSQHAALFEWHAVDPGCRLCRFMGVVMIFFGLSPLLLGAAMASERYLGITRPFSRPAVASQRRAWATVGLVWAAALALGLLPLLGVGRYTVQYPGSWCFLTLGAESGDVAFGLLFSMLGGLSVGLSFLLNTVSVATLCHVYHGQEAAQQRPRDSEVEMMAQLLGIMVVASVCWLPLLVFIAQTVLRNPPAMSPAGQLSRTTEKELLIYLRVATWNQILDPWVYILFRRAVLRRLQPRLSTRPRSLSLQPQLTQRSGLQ

Chain of Cytochrome P450 2C9 (P11712 whole entry): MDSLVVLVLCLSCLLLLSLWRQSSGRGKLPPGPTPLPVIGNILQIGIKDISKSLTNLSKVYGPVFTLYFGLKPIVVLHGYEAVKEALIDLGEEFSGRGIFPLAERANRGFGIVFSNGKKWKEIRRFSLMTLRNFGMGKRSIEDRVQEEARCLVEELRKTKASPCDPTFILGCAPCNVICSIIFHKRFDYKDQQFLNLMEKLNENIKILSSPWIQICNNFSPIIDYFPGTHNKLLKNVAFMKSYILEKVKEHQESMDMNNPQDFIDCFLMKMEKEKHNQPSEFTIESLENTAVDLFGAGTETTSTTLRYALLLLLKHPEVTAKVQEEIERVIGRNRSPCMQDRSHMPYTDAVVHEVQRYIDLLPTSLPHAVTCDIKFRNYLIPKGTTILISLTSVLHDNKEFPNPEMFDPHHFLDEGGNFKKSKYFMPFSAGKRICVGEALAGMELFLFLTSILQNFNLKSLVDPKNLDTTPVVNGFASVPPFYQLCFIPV
Chain of Cytochrome P450 3A4 (P08684 whole entry): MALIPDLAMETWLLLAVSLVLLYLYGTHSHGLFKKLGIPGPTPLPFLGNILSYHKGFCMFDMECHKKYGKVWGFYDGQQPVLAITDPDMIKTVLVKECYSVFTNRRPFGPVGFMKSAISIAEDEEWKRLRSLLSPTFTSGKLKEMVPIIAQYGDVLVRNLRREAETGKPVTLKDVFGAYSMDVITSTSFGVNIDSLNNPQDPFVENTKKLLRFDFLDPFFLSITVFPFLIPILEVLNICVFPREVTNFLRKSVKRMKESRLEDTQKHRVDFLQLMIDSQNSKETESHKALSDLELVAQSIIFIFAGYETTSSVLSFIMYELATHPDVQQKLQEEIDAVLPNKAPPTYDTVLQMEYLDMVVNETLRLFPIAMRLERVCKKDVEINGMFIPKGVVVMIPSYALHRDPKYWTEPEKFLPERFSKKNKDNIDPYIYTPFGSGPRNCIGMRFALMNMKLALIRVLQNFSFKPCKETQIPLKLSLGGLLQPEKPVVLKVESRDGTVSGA
Chain of Prostaglandin E2 receptor EP4 subtype (P35408 whole entry): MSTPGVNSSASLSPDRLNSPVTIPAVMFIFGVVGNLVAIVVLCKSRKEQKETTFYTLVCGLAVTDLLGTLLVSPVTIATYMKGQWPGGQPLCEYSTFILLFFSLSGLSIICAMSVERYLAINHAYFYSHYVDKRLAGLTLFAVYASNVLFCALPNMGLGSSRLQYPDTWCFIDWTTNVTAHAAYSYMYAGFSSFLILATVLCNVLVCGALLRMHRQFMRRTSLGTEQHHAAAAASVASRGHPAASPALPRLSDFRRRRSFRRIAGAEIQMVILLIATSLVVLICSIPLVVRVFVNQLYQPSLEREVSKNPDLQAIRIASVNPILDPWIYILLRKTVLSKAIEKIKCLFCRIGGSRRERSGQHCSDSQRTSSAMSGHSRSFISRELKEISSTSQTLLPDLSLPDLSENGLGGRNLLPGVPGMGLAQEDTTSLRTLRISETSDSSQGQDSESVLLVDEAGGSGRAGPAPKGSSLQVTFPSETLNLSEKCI
Chain of Prostaglandin E2 receptor EP2 subtype (P43116 whole entry): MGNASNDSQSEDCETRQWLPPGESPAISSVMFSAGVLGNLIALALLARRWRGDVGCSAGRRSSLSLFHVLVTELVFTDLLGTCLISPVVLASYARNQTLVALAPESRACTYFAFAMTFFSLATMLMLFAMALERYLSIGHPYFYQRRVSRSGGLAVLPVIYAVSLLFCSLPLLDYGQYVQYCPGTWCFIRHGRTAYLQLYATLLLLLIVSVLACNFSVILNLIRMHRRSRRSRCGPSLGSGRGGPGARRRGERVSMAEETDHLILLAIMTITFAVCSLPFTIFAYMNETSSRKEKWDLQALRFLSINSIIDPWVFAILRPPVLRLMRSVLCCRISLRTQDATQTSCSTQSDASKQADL
Chain of Cytochrome P450 2D6 (P10635 whole entry): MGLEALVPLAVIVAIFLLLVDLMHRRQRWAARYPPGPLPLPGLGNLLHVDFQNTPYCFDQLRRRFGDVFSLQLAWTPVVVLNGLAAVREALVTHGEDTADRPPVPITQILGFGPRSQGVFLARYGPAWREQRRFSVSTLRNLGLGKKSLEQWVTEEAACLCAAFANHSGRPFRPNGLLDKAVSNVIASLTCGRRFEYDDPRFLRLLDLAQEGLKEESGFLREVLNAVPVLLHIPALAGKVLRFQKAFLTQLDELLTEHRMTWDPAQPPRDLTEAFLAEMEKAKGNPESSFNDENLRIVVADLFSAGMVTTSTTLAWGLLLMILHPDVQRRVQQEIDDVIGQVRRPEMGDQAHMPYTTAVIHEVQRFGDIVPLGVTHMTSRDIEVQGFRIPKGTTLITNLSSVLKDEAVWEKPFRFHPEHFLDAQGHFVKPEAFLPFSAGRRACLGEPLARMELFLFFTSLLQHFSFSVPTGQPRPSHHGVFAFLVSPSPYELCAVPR

Question: With `N#C/C(=C\c1cn(CC(=O)O)c2ccccc12)C(=O)N1CCCc2ccccc21` as the compound, how does the bioavailability [1] read?
Answer: 18%

Question: And the Vd [2]?
Answer: 0.7 L/kg

Question: What about the half-life [3] of the same compound?
Answer: 60 min

Question: What about the clearance [4] of the same compound?
Answer: 14 mL/min/kg

Question: And the Cmax [5]?
Answer: 213 ng/mL

Question: What about the AUC(0-t) [6] of the same compound?
Answer: 2200 ng·h/mL

Question: What about the remaining at 4 h [7] of the same compound?
Answer: 68%

Question: And the remaining at 1 h [8]?
Answer: 93%

Question: What about the solubility [9] of the same compound?
Answer: 7 µg/mL (≈ 18.2 µM)

Question: And the solubility [10]?
Answer: 670 µg/mL (≈ 1740 µM)

Question: And the solubility [11]?
Answer: 17 µg/mL (≈ 44.1 µM)

Question: And the logD [12]?
Answer: -0.4

Question: What about the hepatocyte CLint [13] of the same compound?
Answer: 11 µL/min/1e6 cells

Question: And the microsomal CLint [14]?
Answer: 32 µL/min/mg

Question: What about the remaining at 4 h [15] of the same compound?
Answer: 95%

Question: What about the microsomal CLint [16] of the same compound?
Answer: 6 µL/min/mg

Question: What about the half-life [17] of the same compound?
Answer: > 240 min

Question: And the half-life [18]?
Answer: > 240 min

Question: What about the remaining at 4 h [19] of the same compound?
Answer: 90%

Question: What about the IC50 [20] of the same compound?
Answer: > 10 µM

Question: And the IC50 [21]?
Answer: > 10 µM

Question: What about the IC50 [22] of the same compound?
Answer: > 10 µM

Question: And the IC50 [23]?
Answer: > 10 µM

Question: And the IC50 [24]?
Answer: > 10 µM

Question: What about the IC50 [25] of the same compound?
Answer: > 10 µM

Question: And the IC50 [26]?
Answer: 8.2 µM

Question: What about the IC50 [27] of the same compound?
Answer: 14 nM

Question: And the IC50 [28]?
Answer: 10 nM

Question: What about the IC50 [29] of the same compound?
Answer: > 10 µM

Question: What about the IC50 [30] of the same compound?
Answer: > 25 µM

Source: ChEMBL document CHEMBL2390869, “Evolution of novel tricyclic CRTh2 receptor antagonists from a (E)-2-cyano-3-(1H-indol-3-yl)acrylamide scaffold” (Bioorg Med Chem Lett, 2013)
